# Experimental data: ChEMBL document CHEMBL3351461, “Discovery of novel, dual mechanism ERK inhibitors by affinity selection screening of an inactive kinase” (J Med Chem, 2014)
# Calls of active or inactive are those of the source. No cut-off for these calls is given here.
# Tests used:
# [1] = molecular target: Mitogen-activated protein kinase 1 (Mus musculus) (UniProt P63085); assay: Inhibition of inactive ERK2 (mouse) coupled with human MEK1 using IMAP peptide substrate after 30 mins by coupled ERK2 assay
# [2] = molecular target: T1, Dual specificity mitogen-activated protein kinase kinase; MEK1/2 (Homo sapiens) (UniProt P36507+Q02750); assay: Binding affinity to unphosphorylated MEK (unknown origin) by temperature dependent fluorescence (TdF) assay
# [3] = molecular target: T2, Mitogen-activated protein kinase 1 (Homo sapiens, UniProt P28482); assay: Inhibition of activated ERK2 (unknown origin) using IMAP peptide substrate after 30 mins by activated ERK2 assay
# How it was run: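 IMAP fluorescence-polarization assay. Started with 1 μM substrate peptide (100 nM fluorescein-labelled) and 30 μM ATP. Run 30 min, stopped with IMAP beads, read after 30 min. N = 2.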
# [4] = molecular target: T1, Dual specificity mitogen-activated protein kinase kinase; MEK1/2 (Homo sapiens); assay: Binding affinity to phosphorylated MEK (unknown origin) by temperature dependent fluorescence (TdF) assay
# [5] = molecular target: Serine/threonine-protein kinase 3 (Homo sapiens, UniProt Q13188); assay: Inhibition of MST2 (unknown origin)
# [6] = molecular target: Mitogen-activated protein kinase 11 (Homo sapiens, UniProt Q15759); assay: Inhibition of p38beta (unknown origin)
# [7] = molecular target: Inhibitor of nuclear factor kappa-B kinase subunit beta (Homo sapiens, UniProt O14920); assay: Inhibition of IKKbeta (unknown origin)
# [8] = molecular target: Serine/threonine-protein kinase PLK3 (Homo sapiens, UniProt Q9H4B4); assay: Inhibition of PLK3 (unknown origin)
# A2058 [9] = assay: Inhibition of RSK phosphorylation in human A2058 cells after 4 hrs by immunoblotting analysis; assay type: cell-based
# [10] = molecular target: Cyclin-dependent kinase 2 (Homo sapiens, UniProt P24941); assay: Inhibition of CDK2 (unknown origin)
# [11] = molecular target: Testis-specific serine/threonine-protein kinase 2 (Homo sapiens, UniProt Q96PF2); assay: Inhibition of TSSK2 (unknown origin)
# CHL-1 = assay: Cytotoxicity against human CHL-1 cells expressing wild type BRAF after 3 days by proliferation assay; assay type: functional, cell-based; conditions: CHL-1, 72 h
# [12] = molecular target: Mitogen-activated protein kinase 3 (Homo sapiens) (UniProt P27361); assay: Inhibition of ERK1 phosphorylation in human A2058 cells after 4 hrs by immunoblotting analysis; assay type: cell-based
# How it was run: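 A2058 cells treated 4 h at 37 °C with 0–10000 nM compound (150, 312, 625, 1250, 2500, 5000, 10000 nM). Equal-protein lysates immunoblotted for phospho-ERK1,2 and total ERK1,2, developed by ECL. A MEK inhibitor serves as positive control.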
# [13] = molecular target: Insulin-like growth factor 1 receptor (Homo sapiens, UniProt P08069); assay: Inhibition of IGF1R (unknown origin)
# [14] = molecular target: Rho-associated protein kinase 2 (Homo sapiens, UniProt O75116); assay: Inhibition of ROCK2 (unknown origin)
# [15] = Cytotoxicity against human A375SM cells expressing BRAF mutant after 3 days by proliferation assay; assay type: functional, cell-based; conditions: A375-SM, 72 h
# How it was run: (§1)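 A2058, Colo-205 (2000 cells/well) or A375SM (1500 cells/well) in RPMI1640 with 10% FBS and penicillin–streptomycin, on collagen-coated plates. Cells attach for 2 h, then compound is added in DMSO (final 1.0% or 0.1%). Incubated 3 days at 37 °C, 5% CO2. Viability read by CellTiter-Glo luminescence.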
# [16] = molecular target: Dual specificity mitogen-activated protein kinase kinase 1 (Homo sapiens, UniProt Q02750); assay: Inhibition of MEK1 (unknown origin)
# [17] = molecular target: Serine/threonine-protein kinase Chk1 (Homo sapiens, UniProt O14757); assay: Inhibition of CHK1 (unknown origin)
# [18] = molecular target: Receptor-type tyrosine-protein kinase FLT3 (Homo sapiens, UniProt P36888); assay: Inhibition of FLT3 (unknown origin)
# [19] = molecular target: Protein kinase C alpha type (Homo sapiens, UniProt P17252); assay: Inhibition of PKCA (unknown origin)
# [20] = molecular target: Vascular endothelial growth factor receptor 1 (Homo sapiens, UniProt P17948); assay: Inhibition of VEGFR1 (unknown origin)
# [21] = molecular target: Cyclin-dependent kinase 4 (Homo sapiens, UniProt P11802); assay: Inhibition of CDK4 (unknown origin)
# [22] = molecular target: Cyclin-dependent kinase 6 (Homo sapiens, UniProt Q00534); assay: Inhibition of CDK6 (unknown origin)
# [23] = molecular target: Ribosomal protein S6 kinase alpha-3 (Homo sapiens, UniProt P51812); assay: Inhibition of RSK2 (unknown origin)
# [24] = molecular target: Interleukin-1 receptor-associated kinase 4 (Homo sapiens, UniProt Q9NWZ3); assay: Inhibition of IRAK4 (unknown origin)
# [25] = molecular target: T2, Mitogen-activated protein kinase 1; assay: Binding to unphosphorylated ERK2 (unknown origin) by temperature dependent fluorescence (TdF) assay
# [26] = molecular target: RAC-alpha serine/threonine-protein kinase (Homo sapiens, UniProt P31749); assay: Inhibition of AKT1 (unknown origin)
# A2058 [27] = assay: Cytotoxicity against human A2058 cells expressing BRAF mutant after 3 days by proliferation assay; assay type: functional, cell-based; conditions: A2058, 72 h
# How it was run: as §1
# [28] = molecular target: Hepatocyte growth factor receptor (Homo sapiens, UniProt P08581); assay: Inhibition of MET (unknown origin)
# Ephrin type-B receptor 4 = Ephrin type-B receptor 4 (Homo sapiens, UniProt P54760); assay: Inhibition of EPHB4 (unknown origin)
# [29] = molecular target: Tyrosine-protein kinase JAK2 (Homo sapiens, UniProt O60674); assay: Inhibition of JAK2 (unknown origin)
# [30] = molecular target: Glycogen synthase kinase-3 beta (Homo sapiens, UniProt P49841); assay: Inhibition of GSK3beta (unknown origin)
# [31] = molecular target: T2, Mitogen-activated protein kinase 1; assay: Binding to phosphorylated ERK2 (unknown origin) by temperature dependent fluorescence (TdF) assay
# [32] = molecular target: Tyrosine-protein kinase ABL1 (Homo sapiens, UniProt P00519); assay: Inhibition of ABL (unknown origin)
# COLO 205 = assay: Cytotoxicity against human COLO205 cells expressing BRAF mutant after 3 days by proliferation assay; assay type: functional, cell-based; conditions: COLO 205, 72 h
# How it was run: as §1
# [33] = molecular target: Epidermal growth factor receptor (Homo sapiens, UniProt P00533); assay: Inhibition of EGFR (unknown origin)
# [34] = molecular target: Serine/threonine-protein kinase B-raf (Homo sapiens, UniProt P15056); assay: Inhibition of B-RAF (unknown origin)
# [35] = molecular target: Serine/threonine-protein kinase Nek2 (Homo sapiens, UniProt P51955); assay: Inhibition of NEK2 (unknown origin)
# [36] = molecular target: Casein kinase I isoform delta (Homo sapiens, UniProt P48730); assay: Inhibition of CSNK1D (unknown origin)
# [37] = molecular target: Tyrosine-protein kinase Lck (Homo sapiens, UniProt P06239); assay: Inhibition of LCK (unknown origin)
# T1 sequence (P36507 whole entry, looked up): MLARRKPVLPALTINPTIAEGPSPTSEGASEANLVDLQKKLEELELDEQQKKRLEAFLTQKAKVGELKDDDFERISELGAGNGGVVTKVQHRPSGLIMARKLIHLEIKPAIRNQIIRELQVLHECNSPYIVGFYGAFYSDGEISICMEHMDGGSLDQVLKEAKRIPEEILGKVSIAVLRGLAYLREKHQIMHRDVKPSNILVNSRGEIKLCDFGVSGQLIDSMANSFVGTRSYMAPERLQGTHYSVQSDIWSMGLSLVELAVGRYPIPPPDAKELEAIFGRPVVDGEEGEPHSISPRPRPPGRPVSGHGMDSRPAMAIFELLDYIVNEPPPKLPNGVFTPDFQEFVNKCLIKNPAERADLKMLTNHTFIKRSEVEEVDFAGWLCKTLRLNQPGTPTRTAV
# T1 sequence (Q02750 whole entry, looked up): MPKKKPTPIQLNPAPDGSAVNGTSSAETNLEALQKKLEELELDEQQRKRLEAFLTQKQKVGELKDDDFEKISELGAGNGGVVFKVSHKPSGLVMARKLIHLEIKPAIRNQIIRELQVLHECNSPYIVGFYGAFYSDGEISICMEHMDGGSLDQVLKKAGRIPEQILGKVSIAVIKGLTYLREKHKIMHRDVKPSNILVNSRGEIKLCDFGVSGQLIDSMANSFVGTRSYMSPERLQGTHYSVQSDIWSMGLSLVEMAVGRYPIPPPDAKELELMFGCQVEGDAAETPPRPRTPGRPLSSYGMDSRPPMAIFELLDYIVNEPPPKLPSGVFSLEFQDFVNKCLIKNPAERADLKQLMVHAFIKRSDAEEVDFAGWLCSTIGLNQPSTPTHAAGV
# Sequence of Mitogen-activated protein kinase 1 (Mus musculus) (P63085 whole entry, looked up): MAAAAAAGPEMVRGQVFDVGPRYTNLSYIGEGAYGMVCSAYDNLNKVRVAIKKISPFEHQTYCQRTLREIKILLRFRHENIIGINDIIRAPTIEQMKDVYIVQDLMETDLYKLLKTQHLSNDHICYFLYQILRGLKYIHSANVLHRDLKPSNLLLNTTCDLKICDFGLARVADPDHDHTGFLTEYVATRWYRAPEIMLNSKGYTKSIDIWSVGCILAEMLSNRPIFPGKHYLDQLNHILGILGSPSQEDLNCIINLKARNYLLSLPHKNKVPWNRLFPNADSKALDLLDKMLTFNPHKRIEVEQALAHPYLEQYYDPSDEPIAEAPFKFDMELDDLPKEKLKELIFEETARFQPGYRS
# T2 sequence (P28482 whole entry): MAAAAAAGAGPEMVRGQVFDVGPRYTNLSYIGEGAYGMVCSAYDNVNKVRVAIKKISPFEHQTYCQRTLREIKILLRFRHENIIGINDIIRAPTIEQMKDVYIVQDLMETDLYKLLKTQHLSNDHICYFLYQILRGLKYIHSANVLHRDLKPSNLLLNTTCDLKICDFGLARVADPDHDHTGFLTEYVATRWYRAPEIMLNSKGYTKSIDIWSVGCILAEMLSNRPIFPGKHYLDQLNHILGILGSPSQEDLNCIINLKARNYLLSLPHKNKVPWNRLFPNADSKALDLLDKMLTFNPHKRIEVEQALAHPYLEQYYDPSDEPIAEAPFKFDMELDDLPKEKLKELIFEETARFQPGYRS
# Sequence of Vascular endothelial growth factor receptor 1 (P17948 whole entry): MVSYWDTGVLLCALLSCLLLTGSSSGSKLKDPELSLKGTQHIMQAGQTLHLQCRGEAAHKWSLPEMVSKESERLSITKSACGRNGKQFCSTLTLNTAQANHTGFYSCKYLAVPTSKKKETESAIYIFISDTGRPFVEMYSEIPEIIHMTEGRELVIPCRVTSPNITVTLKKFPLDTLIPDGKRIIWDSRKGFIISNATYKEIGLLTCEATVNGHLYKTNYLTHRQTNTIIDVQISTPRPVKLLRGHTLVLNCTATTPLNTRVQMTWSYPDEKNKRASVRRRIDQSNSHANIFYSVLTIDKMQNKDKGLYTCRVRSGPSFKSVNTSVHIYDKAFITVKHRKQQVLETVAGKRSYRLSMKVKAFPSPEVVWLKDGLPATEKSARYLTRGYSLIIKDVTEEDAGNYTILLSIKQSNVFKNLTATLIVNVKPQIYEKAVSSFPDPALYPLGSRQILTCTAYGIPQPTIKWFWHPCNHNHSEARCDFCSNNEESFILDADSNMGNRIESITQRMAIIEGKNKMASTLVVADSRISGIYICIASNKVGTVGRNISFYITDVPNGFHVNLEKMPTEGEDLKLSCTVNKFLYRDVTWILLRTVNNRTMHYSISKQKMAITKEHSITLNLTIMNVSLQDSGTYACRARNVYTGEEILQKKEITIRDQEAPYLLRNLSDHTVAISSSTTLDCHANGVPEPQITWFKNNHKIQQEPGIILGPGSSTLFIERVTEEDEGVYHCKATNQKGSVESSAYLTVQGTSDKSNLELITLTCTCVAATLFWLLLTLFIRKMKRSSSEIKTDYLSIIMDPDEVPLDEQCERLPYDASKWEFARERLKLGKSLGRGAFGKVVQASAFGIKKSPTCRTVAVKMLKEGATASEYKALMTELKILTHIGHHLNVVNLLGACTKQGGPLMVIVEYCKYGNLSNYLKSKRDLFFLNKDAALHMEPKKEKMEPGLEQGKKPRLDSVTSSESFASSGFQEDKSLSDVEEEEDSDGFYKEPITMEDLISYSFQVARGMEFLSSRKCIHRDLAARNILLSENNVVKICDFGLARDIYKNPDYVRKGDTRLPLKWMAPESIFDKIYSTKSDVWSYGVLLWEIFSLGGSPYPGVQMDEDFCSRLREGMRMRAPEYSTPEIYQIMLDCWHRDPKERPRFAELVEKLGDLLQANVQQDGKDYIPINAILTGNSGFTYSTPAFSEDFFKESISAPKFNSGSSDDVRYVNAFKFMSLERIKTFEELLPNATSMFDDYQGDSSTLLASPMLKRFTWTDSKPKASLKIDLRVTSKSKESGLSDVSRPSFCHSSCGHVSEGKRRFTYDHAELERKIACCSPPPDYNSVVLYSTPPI
# Sequence of Ephrin type-B receptor 4 (P54760 whole entry): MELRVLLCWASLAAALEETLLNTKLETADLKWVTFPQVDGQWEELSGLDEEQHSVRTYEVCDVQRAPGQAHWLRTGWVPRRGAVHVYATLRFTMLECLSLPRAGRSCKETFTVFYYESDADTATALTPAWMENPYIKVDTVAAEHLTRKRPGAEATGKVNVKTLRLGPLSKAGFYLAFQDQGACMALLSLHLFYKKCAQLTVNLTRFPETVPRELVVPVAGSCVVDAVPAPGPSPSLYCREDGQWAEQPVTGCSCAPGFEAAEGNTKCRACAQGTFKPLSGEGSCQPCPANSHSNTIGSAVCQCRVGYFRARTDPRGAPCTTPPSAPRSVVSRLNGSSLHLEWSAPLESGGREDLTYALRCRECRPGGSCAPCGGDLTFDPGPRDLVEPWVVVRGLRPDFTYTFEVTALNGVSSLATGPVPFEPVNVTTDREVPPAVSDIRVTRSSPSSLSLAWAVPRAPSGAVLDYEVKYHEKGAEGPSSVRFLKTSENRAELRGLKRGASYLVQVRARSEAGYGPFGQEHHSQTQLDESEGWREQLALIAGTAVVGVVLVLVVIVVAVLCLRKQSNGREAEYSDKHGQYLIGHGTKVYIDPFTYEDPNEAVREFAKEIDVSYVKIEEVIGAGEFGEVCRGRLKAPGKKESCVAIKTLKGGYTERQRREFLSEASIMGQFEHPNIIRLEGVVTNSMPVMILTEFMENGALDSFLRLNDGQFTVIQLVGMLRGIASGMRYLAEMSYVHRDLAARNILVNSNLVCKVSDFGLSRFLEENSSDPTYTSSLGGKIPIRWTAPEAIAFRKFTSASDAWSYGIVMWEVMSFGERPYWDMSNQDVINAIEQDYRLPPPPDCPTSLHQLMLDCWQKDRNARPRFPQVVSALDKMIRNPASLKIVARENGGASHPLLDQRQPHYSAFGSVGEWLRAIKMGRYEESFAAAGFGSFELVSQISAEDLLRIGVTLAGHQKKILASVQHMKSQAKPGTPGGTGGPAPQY
# Sequence of Ribosomal protein S6 kinase alpha-3 (P51812 whole entry): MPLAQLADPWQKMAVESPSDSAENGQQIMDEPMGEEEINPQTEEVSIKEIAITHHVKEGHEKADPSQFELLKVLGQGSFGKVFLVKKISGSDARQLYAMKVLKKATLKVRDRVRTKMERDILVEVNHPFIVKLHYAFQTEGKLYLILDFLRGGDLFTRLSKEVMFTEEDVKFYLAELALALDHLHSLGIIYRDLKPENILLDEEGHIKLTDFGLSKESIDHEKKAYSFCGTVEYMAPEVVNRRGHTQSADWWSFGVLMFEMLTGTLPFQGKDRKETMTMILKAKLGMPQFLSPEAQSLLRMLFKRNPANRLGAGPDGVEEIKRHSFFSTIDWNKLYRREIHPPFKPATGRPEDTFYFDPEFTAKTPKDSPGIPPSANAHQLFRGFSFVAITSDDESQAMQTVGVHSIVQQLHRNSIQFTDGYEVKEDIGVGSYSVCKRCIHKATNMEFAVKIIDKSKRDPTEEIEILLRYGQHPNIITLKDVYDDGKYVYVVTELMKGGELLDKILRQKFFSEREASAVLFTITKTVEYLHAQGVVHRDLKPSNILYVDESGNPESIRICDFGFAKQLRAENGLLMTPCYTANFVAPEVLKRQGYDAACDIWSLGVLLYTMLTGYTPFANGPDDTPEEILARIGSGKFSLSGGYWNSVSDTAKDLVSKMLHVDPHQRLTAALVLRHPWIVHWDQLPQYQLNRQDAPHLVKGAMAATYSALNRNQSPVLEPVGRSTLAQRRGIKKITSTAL
# Sequence of Cyclin-dependent kinase 6 (Q00534 whole entry): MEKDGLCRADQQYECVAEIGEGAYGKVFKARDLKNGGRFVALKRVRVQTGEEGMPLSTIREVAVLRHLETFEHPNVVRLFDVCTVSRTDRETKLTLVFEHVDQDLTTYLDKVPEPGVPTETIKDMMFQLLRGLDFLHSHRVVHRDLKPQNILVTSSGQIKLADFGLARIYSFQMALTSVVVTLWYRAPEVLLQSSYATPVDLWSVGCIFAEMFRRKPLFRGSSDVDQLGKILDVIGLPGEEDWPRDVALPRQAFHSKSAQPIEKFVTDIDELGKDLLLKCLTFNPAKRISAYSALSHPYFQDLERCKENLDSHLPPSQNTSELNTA
structure (smiles),measurement,setting,value
CC(=O)c1ccc(N2CCN(C(=O)CN3CC[C@@H](C(=O)Nc4ccc(O)c(C)c4)C3)CC2)cc1,IC50,[1],4.2 µM
same,Activity,[2],inactive
same,IC50,[3],2.5 µM
same,Activity,[4],inactive
CC(=O)c1ccc(N2CCN(C(=O)CN3CC[C@@H](C(=O)Nc4ccc(O)c(Cl)c4)C3)CC2)cc1,IC50,[5],> 30 µM
same,IC50,[6],> 50 µM
same,IC50,[7],> 30 µM
same,IC50,[8],> 30 µM
same,inhibition,A2058 [9],Dose-dependent effect
same,IC50,[10],> 50 µM
same,IC50,[11],> 30 µM
same,IC50,CHL-1,> 100 µM
same,IC50,[1],0.36 µM
same,inhibition,[12],Dose-dependent effect
same,IC50,[13],> 30 µM
same,IC50,[14],> 30 µM
same,IC50,[15],11.5 µM
same,IC50,[16],> 20 µM
same,IC50,[17],> 30 µM
same,Activity,[2],inactive
same,IC50,[18],> 30 µM
same,IC50,[3],2.6 µM
same,IC50,[19],> 30 µM
same,IC50,[20],> 50 µM
same,IC50,[21],> 50 µM
same,IC50,[22],> 50 µM
same,IC50,[23],27 µM
same,IC50,[24],> 30 µM
same,Kd,[25],0.05 µM
same,IC50,[26],> 30 µM
same,IC50,A2058 [27],28.8 µM
same,IC50,[28],> 30 µM
same,IC50,Ephrin type-B receptor 4,> 30 µM
same,IC50,[29],> 30 µM
same,IC50,[30],> 50 µM
same,Kd,[31],0.14 µM
same,IC50,[32],> 30 µM
same,IC50,COLO 205,10.8 µM
same,IC50,[33],> 50 µM
same,IC50,[34],> 30 µM
same,IC50,[35],> 30 µM
same,IC50,[36],> 30 µM
same,IC50,[37],> 30 µM
same,Activity,[4],inactive
O=C(Nc1ccc(O)c(Cl)c1)[C@@H]1CCN(CC(=O)N2CCN(c3nc4ccccc4s3)CC2)C1,IC50,[1],0.48 µM
same,Activity,[2],inactive
same,IC50,[3],1.6 µM
same,Kd,[25],0.17 µM
same,Kd,[31],0.27 µM
same,Activity,[4],inactive
O=C(Nc1ccc(O)c(Cl)c1)[C@@H]1CCN(CC(=O)N2CCN(c3ccc(-c4ccoc4)cc3)CC2)C1,IC50,[1],1.4 µM
same,Activity,[2],inactive
same,IC50,[3],5.5 µM
same,Kd,[25],0.12 µM
same,Kd,[31],0.33 µM
same,Activity,[4],inactive
O=C(Nc1ccc(O)c(Cl)c1)[C@@H]1CCN(CC(=O)N2CCN(c3ccc(-c4ccccc4)cc3)CC2)C1,IC50,[1],5.6 µM
same,Activity,[2],inactive
same,IC50,[3],4.4 µM
same,Kd,[25],0.15 µM
same,Kd,[31],0.72 µM
same,Activity,[4],inactive
CC(=O)c1ccc(N2CCN(C(=O)CN3CC[C@@H](C(=O)Nc4ccc(O)cc4Cl)C3)CC2)cc1,IC50,[1],12.7 µM
same,Activity,[2],inactive
same,IC50,[3],50 µM
same,Kd,[25],> 10 µM
same,Kd,[31],> 10 µM
same,Activity,[4],inactive
CC(=O)c1ccc(N2CCN(C(=O)CN3CCC(C(=O)Nc4ccc(O)c(Cl)c4)C3)CC2)cc1 (racemic),IC50,[1],1.2 µM
same,Activity,[2],inactive
same,IC50,[3],4.2 µM
same,Kd,[25],0.15 µM
same,Kd,[31],0.27 µM
same,Activity,[4],inactive
O=C(NOC[C@H](O)CO)c1ccc(F)c(F)c1Nc1ccc(I)cc1F [MIRDAMETINIB],IC50,[1],0.025 µM
same,IC50,[3],> 40 µM
same,Kd,[25],> 10 µM
same,Kd,[31],> 10 µM
